In ChEMBL document CHEMBL1134796, “Indenopyrazoles as novel cyclin dependent kinase (CDK) inhibitors” (J Med Chem, 2001):

How the values were obtained:
[1] = target: Cyclin-dependent kinase 2/cyclin E (Homo sapiens, UniProt P24941); experiment: Inhibition of Cyclin-dependent kinase 2-cyclin E; assay type: protein-complex assay
Procedure, shortened: (§1)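 Lysates of insect cells expressing the cdk and its cyclin partner, run in kinase buffer with ³²P-ATP, GST-Rb fusion substrate and the compound at varying concentrations. Reaction stopped with excess EDTA. GST-Rb captured on GSH-Sepharose beads, washed, and counted by scintillation. IC50 is the concentration giving 50% inhibition of kinase activity.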

[2] = target: Cyclin-dependent kinase 4/cyclin D1 (Homo sapiens, UniProt P11802); experiment: Inhibition of Cyclin Dependent Kinase 4 cyclin D1; assay type: protein-complex assay; procedure, shortened: as §1
Cyclin-dependent kinase 4/cyclin D1, sequence (P11802 whole entry): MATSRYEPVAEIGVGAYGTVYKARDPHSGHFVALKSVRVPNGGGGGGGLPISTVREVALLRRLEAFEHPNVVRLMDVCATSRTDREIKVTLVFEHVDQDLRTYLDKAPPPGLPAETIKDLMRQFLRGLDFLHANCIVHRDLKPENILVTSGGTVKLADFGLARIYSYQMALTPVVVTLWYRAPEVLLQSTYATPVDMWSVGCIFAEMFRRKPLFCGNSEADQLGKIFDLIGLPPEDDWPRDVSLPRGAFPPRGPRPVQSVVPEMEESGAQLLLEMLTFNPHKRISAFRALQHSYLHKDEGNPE
Cyclin-dependent kinase 4/cyclin D1, sequence (P24385 whole entry, further chain): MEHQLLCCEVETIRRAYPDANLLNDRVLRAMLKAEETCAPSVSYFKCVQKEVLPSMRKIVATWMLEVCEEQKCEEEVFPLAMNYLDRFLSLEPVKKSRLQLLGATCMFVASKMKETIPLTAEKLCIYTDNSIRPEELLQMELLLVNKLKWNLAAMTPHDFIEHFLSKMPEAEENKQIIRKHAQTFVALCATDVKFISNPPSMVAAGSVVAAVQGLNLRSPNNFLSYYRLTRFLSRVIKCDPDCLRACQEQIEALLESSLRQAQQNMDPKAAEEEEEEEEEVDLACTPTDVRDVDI

[3] = Inhibition of protein kinase A (PKA)
[4] = target: Protein kinase C (PKC); experiment: Inhibition of protein kinase C (PKC); assay type: protein assay
[5] = target: Tyrosine-protein kinase ABL1 (Homo sapiens, UniProt P00519); experiment: Inhibition of c-Abl kinase
Tyrosine-protein kinase ABL1, sequence (P00519 whole entry): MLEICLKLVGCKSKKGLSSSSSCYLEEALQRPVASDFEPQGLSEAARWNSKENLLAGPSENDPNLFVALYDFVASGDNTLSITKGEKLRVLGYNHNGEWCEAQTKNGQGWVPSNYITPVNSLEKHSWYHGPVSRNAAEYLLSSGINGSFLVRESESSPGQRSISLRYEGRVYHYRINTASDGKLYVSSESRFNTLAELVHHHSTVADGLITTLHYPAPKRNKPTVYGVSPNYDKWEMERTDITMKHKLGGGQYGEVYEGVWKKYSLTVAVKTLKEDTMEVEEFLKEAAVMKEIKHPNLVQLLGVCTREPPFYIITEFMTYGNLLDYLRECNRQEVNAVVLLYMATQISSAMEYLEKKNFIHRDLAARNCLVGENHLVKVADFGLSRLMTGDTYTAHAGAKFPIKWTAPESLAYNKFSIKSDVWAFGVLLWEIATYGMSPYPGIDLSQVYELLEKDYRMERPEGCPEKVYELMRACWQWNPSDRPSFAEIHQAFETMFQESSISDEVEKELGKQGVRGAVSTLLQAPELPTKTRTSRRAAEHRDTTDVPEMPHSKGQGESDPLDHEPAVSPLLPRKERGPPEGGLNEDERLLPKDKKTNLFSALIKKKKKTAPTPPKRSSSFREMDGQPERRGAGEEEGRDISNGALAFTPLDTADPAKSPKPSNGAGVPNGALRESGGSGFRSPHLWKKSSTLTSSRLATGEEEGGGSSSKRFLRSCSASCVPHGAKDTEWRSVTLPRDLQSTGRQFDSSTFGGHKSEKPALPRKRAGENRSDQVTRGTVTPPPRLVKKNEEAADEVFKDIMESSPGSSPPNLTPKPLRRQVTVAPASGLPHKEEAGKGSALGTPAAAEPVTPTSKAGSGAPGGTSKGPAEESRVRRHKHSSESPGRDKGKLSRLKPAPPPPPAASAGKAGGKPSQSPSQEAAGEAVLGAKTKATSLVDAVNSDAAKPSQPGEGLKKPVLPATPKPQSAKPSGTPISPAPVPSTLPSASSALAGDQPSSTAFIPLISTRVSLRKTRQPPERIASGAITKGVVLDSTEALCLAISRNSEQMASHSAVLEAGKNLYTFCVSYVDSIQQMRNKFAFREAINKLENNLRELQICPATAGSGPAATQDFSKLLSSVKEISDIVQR

[6] = test system: HCT-116; experiment: Inhibition of HCT116 cell proliferation; assay type: functional, cell-based; conditions: Homo sapiens
Procedure, shortened: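 HCT116 cells cultured with compound at increasing concentrations. At selected time points, cells fixed with trichloroacetic acid and stained with sulforhodamine B. Unbound dye washed off, and bound dye extracted for optical density reading.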

[7] = test system: AG1523; experiment: Cytotoxic effect on human AG1523 fibroblast cells; assay type: functional, cell-based
[8] = test system: Mus musculus; experiment: In vivo antitumor activity in mice at 1 mg/kg/day (dosing schedule Q1DX14); assay type: functional
Procedure, shortened: (§2)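 Female nude mice carrying HCT116 human colon carcinoma xenografts, 1 × 10⁷ cells injected subcutaneously into the inguinal region. Drug given intraperitoneally once daily for 14 days, starting 7 days after cell injection. Tumors excised and weighed on day 15 post-dosing. Growth inhibition index (%) = (1 − mean net tumor weight treated/mean net tumor weight control) × 100.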

[9] = test system: Mus musculus; experiment: In vivo antitumor activity in mice at 1 mg/kg/day (dosing schedule Q1DX14); 8/8; assay type: functional
Procedure, shortened: (§3)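 Female nude mice bearing HCT116 human colon carcinoma xenografts (1 × 10⁷ cells/animal, injected s.c. into the inguinal region). Drug was given ip once daily for 14 days, starting 7 days after cell injection. On day 15 after dosing, tumors were excised and weighed. Tumor growth inhibition index (%) = (1 − mean net tumor weight treated/control) × 100. Survivors reflect acute drug toxicity.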

[10] = test system: Mus musculus; experiment: In vivo antitumor activity in mice at 10 mg/kg/day (dosing schedule Q1DX14); assay type: functional; procedure, shortened: as §2
[11] = test system: Mus musculus; experiment: In vivo antitumor activity in mice at 3 mg/kg/day (dosing schedule Q1DX14); assay type: functional; procedure, shortened: as §2
[12] = test system: Mus musculus; experiment: In vivo antitumor activity in mice at 30 mg/kg/day (dosing schedule Q1DX14); assay type: functional; procedure, shortened: as §2
[13] = test system: Mus musculus; experiment: In vivo antitumor activity in mice at 10 mg/kg/day (dosing schedule Q1DX14); 8/8; assay type: functional; procedure, shortened: as §3
[14] = test system: Mus musculus; experiment: In vivo antitumor activity in mice at 3 mg/kg/day (dosing schedule Q1DX14); 8/8; assay type: functional; procedure, shortened: as §3
[15] = test system: Mus musculus; experiment: In vivo antitumor activity in mice at 30 mg/kg/day (dosing schedule Q1DX14); 8/8; assay type: functional; procedure, shortened: as §3
[16] = test system: Mus musculus; experiment: In vivo antitumor activity in mice at 7.5 mg/kg/day (dosing schedule Q1DX14); assay type: functional; procedure, shortened: as §2
[17] = test system: Mus musculus; experiment: In vivo antitumor activity in mice at 7.5 mg/kg/day (dosing schedule Q1DX14); 5/8; assay type: functional; procedure, shortened: as §3

IC50 [1] [µM] | IC50 [2] [µM] | IC50 [6] [µM] | Structure (SMILES) | IC50 [7] [µM] | also measured
26 | 45 |  | COc1ccc(-c2[nH]nc3c2C(=O)c2ccccc2-3)cc1 |  | IC50 [3]: 239 µM; IC50 [4]: > 725 µM; IC50 [5]: > 725 µM
0.27 | 0.45 | 2.7 | COc1ccc(-c2[nH]nc3c2C(=O)c2c(NC(C)=O)cccc2-3)cc1 |  | 
0.038 | 0.48 | 0.4 | COc1ccc(-c2[nH]nc3c2C(=O)c2c(NC(=O)Cc4ccc(N)cc4)cccc2-3)cc1 | > 24 | 
 |  |  | CO[C@@]12[C@H](COC(N)=O)C3=C(C(=O)C(C)=C(N)C3=O)N1C[C@@H]1N[C@@H]12 [MITOMYCIN] |  | Tumor weight [8]: 455 mg; inhibition in vivo at 1 mg/kg/day [8]: 58%; No. survived [9]: 8
41 | > 250 |  | COc1ccc(-c2[nH]nc3c2C(=O)c2c(NC(=O)c4ccccc4)cccc2-3)cc1 |  | 
 |  |  | CN1CCC(c2c(O)cc(O)c3c(=O)cc(-c4ccccc4Cl)oc23)[C@@H](O)C1 (mixture of isomers) |  | Tumor weight [16]: 538 mg; inhibition in vivo at 7.5 mg/kg/day [16]: 50%; No. survived [17]: 5
2.1 | 45 | 7.5 | COc1ccc(-c2[nH]nc3c2C(=O)c2c(NC(=O)C(C)(C)C)cccc2-3)cc1 |  | 
1.4 | 35 | 2.9 | COc1ccc(-c2[nH]nc3c2C(=O)c2c(NC(=O)C(C)C)cccc2-3)cc1 | > 28 | 

Structure (SMILES) | IC50 [1] [µM] | IC50 [2] [µM] | IC50 [6] [µM] | IC50 [7] [µM] | also measured
COc1ccc(-c2[nH]nc3c2C(=O)c2c(NC=O)cccc2-3)cc1 | 0.08 | 0.2 | 0.69 | > 63 | Tumor weight [10]: 871 mg; inhibition in vivo at 10 mg/kg/day [10]: 19%; Tumor weight [11]: 1171 mg; inhibition in vivo at 3 mg/kg/day [11]: 0%; Tumor weight [12]: 608 mg; inhibition in vivo at 30 mg/kg/day [12]: 43%; No. survived [13]: 8; No. survived [14]: 8; No. survived [15]: 8
